Data taken from ChEMBL document CHEMBL1949535, “Synthesis and preliminary antibacterial evaluation of Linezolid-like 1,2,4-oxadiazole derivatives” (2012).

How the values were obtained:
Format in all cases: functional
[1] = test system: Staphylococcus aureus; assay: Antibacterial activity against methicillin-resistant glycopeptide-intermediate Staphylococcus aureus Mu50 after 16 to 20 hrs by microbroth dilution method
Summary of the method: (§1)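 CLSI broth microdilution in Mueller-Hinton broth. Compound stocks in 100% DMSO, serially diluted two-fold to 0.12->256 mg/L. An equal volume of inoculum at 1 x 10⁶ CFU/mL was added to each well. Plates were incubated 16-20 h at 35 °C. MIC (mg/L) was taken as the lowest concentration with no visible growth. DMSO and uninoculated-medium controls were run in parallel.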

[2] = test system: Staphylococcus aureus; assay: Antibacterial activity against methicillin-resistant Staphylococcus aureus C530 after 16 to 20 hrs by microbroth dilution method; summary of the method: as §1
[3] = test system: Streptococcus pneumoniae; assay: Antibacterial activity against Streptococcus pneumoniae PEN-1 after 16 to 20 hrs by microbroth dilution method; details: PEN I
Summary of the method: (§2)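 CLSI broth microdilution in Mueller-Hinton broth. Compounds were dissolved in 100% DMSO and serially two-fold diluted to cover 0.12 to >256 mg/L. An equal volume of inoculum at 1 × 10⁶ CFU/mL was added, then plates were incubated at 35 °C for 16–20 h. MIC was the lowest concentration with no visible growth. DMSO and uninoculated-medium controls were run in parallel.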

[4] = test system: Escherichia coli; assay: Antibacterial activity against Escherichia coli ATCC 25922 after 16 to 20 hrs by microbroth dilution method; summary of the method: as §2
[5] = test system: Escherichia coli; assay: Antibacterial activity against Escherichia coli 3350 after 16 to 20 hrs by microbroth dilution method; summary of the method: as §2
[6] = test system: Serratia marcescens; assay: Antibacterial activity against Serratia marcescens Mel 522 after 16 to 20 hrs by microbroth dilution method; summary of the method: as §2
[7] = test system: Streptococcus pyogenes; assay: Antibacterial activity against Streptococcus pyogenes ATCC 19615 after 16 to 20 hrs by microbroth dilution method; summary of the method: as §1
[8] = test system: Streptococcus pyogenes; assay: Antibacterial activity against erythromycin-resistant Streptococcus pyogenes 6 after 16 to 20 hrs by microbroth dilution method; summary of the method: as §1
[9] = test system: Streptococcus pyogenes; assay: Antibacterial activity against erythromycin-resistant Streptococcus pyogenes 24 after 16 to 20 hrs by microbroth dilution method; summary of the method: as §1
[10] = test system: Streptococcus pyogenes; assay: Antibacterial activity against erythromycin-resistant Streptococcus pyogenes 47 after 16 to 20 hrs by microbroth dilution method; summary of the method: as §1
[11] = test system: Streptococcus pyogenes; assay: Antibacterial activity against erythromycin-sensitive Streptococcus pyogenes 3 after 16 to 20 hrs by microbroth dilution method; summary of the method: as §2
[12] = test system: Streptococcus pyogenes; assay: Antibacterial activity against erythromycin-sensitive Streptococcus pyogenes 9 after 16 to 20 hrs by microbroth dilution method; summary of the method: as §2
[13] = test system: Streptococcus pyogenes; assay: Antibacterial activity against erythromycin-sensitive Streptococcus pyogenes 12 after 16 to 20 hrs by microbroth dilution method; summary of the method: as §2
[14] = test system: Staphylococcus aureus; assay: Antibacterial activity against methicillin-sensitive Staphylococcus aureus ATCC 29213 after 16 to 20 hrs by microbroth dilution method; summary of the method: as §2
[15] = test system: Staphylococcus aureus; assay: Antibacterial activity against methicillin-sensitive Staphylococcus aureus ATCC 25923 after 16 to 20 hrs by microbroth dilution method; summary of the method: as §2
[16] = test system: Staphylococcus aureus; assay: Antibacterial activity against Staphylococcus aureus ATCC 43300 after 16 to 20 hrs by microbroth dilution method; summary of the method: as §2
[17] = test system: Streptococcus pyogenes; assay: Antibacterial activity against compound-resistant Streptococcus pyogenes 24 after 16 to 20 hrs by microbroth dilution method; summary of the method: as §1
[18] = test system: Streptococcus pyogenes; assay: Antibacterial activity against compound-resistant Streptococcus pyogenes 47 after 16 to 20 hrs by microbroth dilution method; summary of the method: as §1

Measured: MIC

CC(=O)NCc1noc(-c2ccc(N3CCOCC3)cc2)n1
128 µg/mL: [3] | [5] | [6] | [7] | [8] | [11] | [12] | [13]
64 µg/mL: [9] | [10]
> 256 µg/mL: [1] | [2] | [4] | [14] | [15] | [16]

CC(=O)NCc1noc(-c2ccc(N3CCOCC3)c(F)c2)n1
128 µg/mL: [4] | [5] | [7] | [8] | [9] | [13]
> 256 µg/mL: [1] | [2] | [3] | [6] | [10] | [11] | [12] | [14] | [15] | [16]

CC(=O)NCc1noc(-c2cc(F)c(N3CCOCC3)c(F)c2)n1
128 µg/mL: [4] | [5] | [7] | [8] | [10]
> 256 µg/mL: [1] | [2] | [3] | [6] | [9] | [11] | [12] | [13] | [14] | [15] | [16]

CC(=O)NCc1noc(-c2cc(F)c(N3CCOCC3)c(F)c2F)n1
> 256 µg/mL: [1] | [2] | [3] | [6] | [9] | [11] | [12] | [13] | [14] | [15] | [16]
128 µg/mL: [4] | [5] | [7] | [8] | [10]

CC(=O)NCc1noc(-c2c(F)c(F)c(N3CCOCC3)c(F)c2F)n1
128 µg/mL: [4]
> 256 µg/mL: [1] | [2] | [3] | [5] | [6] | [7] | [8] | [9] | [10] | [11] | [12] | [13] | [14] | [15] | [16]

NC(=O)c1noc(-c2ccc(N3CCOCC3)cc2)n1
> 256 µg/mL: [1] | [2] | [4] | [9] | [10] | [14] | [15] | [16]
128 µg/mL: [3] | [5] | [6] | [7] | [8] | [11] | [12] | [13]

NC(=O)c1noc(-c2ccc(N3CCOCC3)c(F)c2)n1
128 µg/mL: [4] | [5] | [6] | [7] | [8] | [9] | [11] | [13]
> 256 µg/mL: [1] | [2] | [3] | [10] | [12] | [14] | [15] | [16]

NC(=O)c1noc(-c2cc(F)c(N3CCOCC3)c(F)c2)n1
> 256 µg/mL: [1] | [2] | [3] | [6] | [9] | [11] | [12] | [13] | [14] | [15] | [16]
128 µg/mL: [4] | [5] | [7] | [8] | [10]

NC(=O)c1noc(-c2cc(F)c(N3CCOCC3)c(F)c2F)n1
> 256 µg/mL: [1] | [2] | [3] | [6] | [9] | [11] | [12] | [13] | [14] | [15] | [16]
128 µg/mL: [4] | [5] | [7] | [8] | [10]

NC(=O)c1noc(-c2c(F)c(F)c(N3CCOCC3)c(F)c2F)n1
128 µg/mL: [4]
> 256 µg/mL: [1] | [2] | [3] | [5] | [6] | [7] | [8] | [9] | [10] | [11] | [12] | [13] | [14] | [15] | [16]

CO/N=C(\C(=O)N[C@@H]1C(=O)N2C(C(=O)O)=C(CSc3nc(=O)c(O)nn3C)CS[C@H]12)c1csc(N)n1 [CEFTRIAXONE]
< 0.12 µg/mL: [6] | [7] | [8] | [9] | [10] | [11] | [12] | [13]
0.12 µg/mL: [3] | [4]
1 µg/mL: [15]
8 µg/mL: [16]
4 µg/mL: [1] | [5] | [14]
> 256 µg/mL: [2]

CC[C@H]1OC(=O)[C@H](C)[C@@H](O[C@H]2C[C@@](C)(OC)[C@@H](O)[C@H](C)O2)[C@H](C)[C@@H](O[C@@H]2O[C@H](C)C[C@H](N(C)C)[C@H]2O)[C@](C)(O)C[C@@H](C)C(=O)[C@H](C)[C@@H](O)[C@]1(C)O [ERYTHROMYCIN]
> 256 µg/mL: [17] | [18]

CC(=O)NC[C@H]1CN(c2ccc(N3CCOCC3)c(F)c2)C(=O)O1 [LINEZOLID]
0.25 µg/mL: [13]
0.12 µg/mL: [8] | [9]
128 µg/mL: [6]
> 256 µg/mL: [5]
1 µg/mL: [7] | [10] | [11] | [12] | [15]
4 µg/mL: [4]
